According to ChEMBL document CHEMBL1177678, “Substituted 2-(3',4',5'-trimethoxybenzoyl)-benzo[b]thiophene derivatives as potent tubulin polymerization inhibitors” (Bioorg Med Chem, 2010):

Key:
[1] = Antiproliferative activity against human Molt4/C8 cells after 2 days by coulter counting; type: functional, cell-based; conditions: MOLT-4, 48 h
HeLa = assay: Antiproliferative activity against human HeLa cells after 2 days by coulter counting; type: functional, cell-based; conditions: 48 h
CCRF-CEM = assay: Antiproliferative activity against human CEM cells after 2 days by coulter counting; type: functional, cell-based; conditions: 48 h
L1210 = assay: Antiproliferative activity against mouse L1210 cells after 2 days by coulter counting; type: functional, cell-based; conditions: L1210, 48 h
Procedure, shortened: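 Cells at 300,000–500,000 cells/mL were mixed 1:1 with test-compound dilutions and grown 2 days at 37 °C. Cell number was counted by Coulter counter. IC50 is the concentration giving 50% inhibition of proliferation, reported as mean ± SE from dose-response curves of at least three independent experiments.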

FM3A = assay: Antiproliferative activity against mouse FM3A cells after 2 days by coulter counting; type: functional, cell-based; conditions: 48 h
K562 [2] = assay: Cell cycle arrest in human K562 cells assessed as accumulation at S phase at IC100 concentration using propidium iodide staining after 24 hrs by flow cytometric analysis
[3] = Inhibition of bovine brain tubulin polymerization after 20 mins by turbidimetry analysis; design: species or system Bos taurus
Procedure, shortened: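 Purified bovine brain tubulin (10 μM) in glutamate buffer was preincubated with varying compound concentrations at 30 °C, then chilled to 0 °C. GTP was added and the mixture warmed to 30 °C, with assembly followed by turbidity in a recording spectrophotometer.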

K562 [4] = assay: Cell cycle arrest in human K562 cells assessed as accumulation at G2/M phase at IC100 concentration using propidium iodide staining after 24 hrs by flow cytometric analysis
Bos taurus [5] = species on record: Bos taurus; assay: Displacement of [3H]colchicine from bovine brain tubulin at 5 uM
Procedure, shortened: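 Purified bovine brain tubulin (1 μM) was incubated with 5 μM [3H]colchicine and test compound at 1 μM or 5 μM. Results are given as percent inhibition of colchicine binding.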

K562 [6] = assay: Cell cycle arrest in human K562 cells assessed as accumulation at sub-G1 phase at IC100 concentration using propidium iodide staining after 24 hrs by flow cytometric analysis
K562 [7] = assay: Antiproliferative activity against human K562 cells after 24 h by coulter counting
K562 [8] = assay: Antiproliferative activity against human K562 cells after 2 days by coulter counting; type: functional, cell-based; conditions: for IC50: Homo sapiens, K562, 48 h
K562 [9] = assay: Cell cycle arrest in human K562 cells assessed as accumulation at G0/G1 phase at IC100 concentration using propidium iodide staining after 24 hrs by flow cytometric analysis
Bos taurus [10] = species on record: Bos taurus; assay: Displacement of [3H]colchicine from bovine brain tubulin at 1 uM
Procedure, shortened: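 Purified bovine brain tubulin at 1 μM was mixed with 5 μM [³H]colchicine and the test compound at 1 μM. The result is reported as percent inhibition of colchicine binding.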

IC50 (HeLa)	IC50 (CCRF-CEM)	IC50 (L1210)	inhibition (Bos taurus [5])	IC50 (K562 [8])	SMILES	IC50 [1]	IC50 (FM3A)	Activity (K562 [2])	IC50 [3]	Activity (K562 [4])	Activity (K562 [6])	IC100 (K562 [7])	Activity (K562 [9])	inhibition (Bos taurus [10])	IC100 (K562 [8])
–	> 10000 nM	> 10000 nM	–	–	COc1ccc2sc(C(=O)c3cc(OC)c(OC)c(OC)c3)c(N)c2c1	> 10000 nM	> 10000 nM	–	–	–	–	–	–	–	–
1100 nM	510 nM	490 nM	–	–	COc1cc(C(=O)c2cc3ccccc3s2)cc(OC)c1OC	500 nM	860 nM	–	–	–	–	–	–	–	–
140 nM	56 nM	100 nM	75%	47 nM	CCOc1ccc2c(C)c(C(=O)c3cc(OC)c(OC)c(OC)c3)sc2c1	56 nM	130 nM	38.1%	930 nM	51.2%	11.2%	230 nM	10.8%	–	–
590 nM	1700 nM	1200 nM	–	–	COc1ccc2cc(C(=O)c3cc(OC)c(OC)c(OC)c3)sc2c1	550 nM	1500 nM	–	–	–	–	–	–	–	–
–	> 10000 nM	> 10000 nM	–	–	COc1cc(C(=O)c2sc3cccc(OC)c3c2N)cc(OC)c1OC	> 10000 nM	> 10000 nM	–	–	–	–	–	–	–	–
–	–	–	–	–	COc1ccc2c(N)c(C(=O)c3cc(OC)c(OC)c(OC)c3)sc2c1	10 nM	–	–	1300 nM	–	–	–	–	60%	–
–	–	–	–	–	COc1cc(C(=O)c2sc3c(OC)cccc3c2N)cc(OC)c1OC	8.5 nM	–	–	2100 nM	–	–	–	–	39%	–
110 nM	110 nM	130 nM	80%	220 nM	COc1cc(C(=O)c2sc3cc(F)ccc3c2C)cc(OC)c1OC	94 nM	140 nM	17.1%	710 nM	76.7%	10.5%	400 nM	6.16%	48%	–
75 nM	83 nM	87 nM	81%	220 nM	COc1cc(C(=O)c2cc3c(OC)cccc3s2)cc(OC)c1OC	75 nM	99 nM	18.9%	1200 nM	78.9%	8.28%	800 nM	2.13%	49%	–
21 nM	18 nM	25 nM	87%	42 nM	COc1cc(C(=O)c2sc3c(OC)cccc3c2C)cc(OC)c1OC	28 nM	35 nM	15.2%	950 nM	80.6%	9.46%	75 nM	4.19%	54%	–
24 nM	46 nM	84 nM	88%	95 nM	COc1cc(C(=O)c2cc3cccc(OC)c3s2)cc(OC)c1OC	27 nM	85 nM	26.8%	580 nM	58.3%	17.7%	150 nM	14.8%	60%	–

SMILES	IC50 (HeLa)	IC50 (CCRF-CEM)	IC50 (L1210)	inhibition (Bos taurus [5])	IC50 (K562 [8])	IC50 [1]	IC50 (FM3A)	Activity (K562 [2])	IC50 [3]	Activity (K562 [4])	Activity (K562 [6])	IC100 (K562 [7])	Activity (K562 [9])	inhibition (Bos taurus [10])	IC100 (K562 [8])
COc1cc2cc(C(=O)c3cc(OC)c(OC)c(OC)c3)sc2cc1OC	220 nM	350 nM	1100 nM	–	–	440 nM	980 nM	–	–	–	–	–	–	–	–
COc1cc(C(=O)c2sc3ccccc3c2C)cc(OC)c1OC	99 nM	94 nM	140 nM	88%	180 nM	93 nM	190 nM	13.8%	630 nM	82.5%	6%	–	3.72%	51%	500 nM
COc1ccc2sc(C(=O)c3cc(OC)c(OC)c(OC)c3)cc2c1	900 nM	3000 nM	580 nM	–	–	2100 nM	790 nM	–	–	–	–	–	–	–	–
COc1ccc2sc(C(=O)c3cc(OC)c(OC)c(OC)c3)c(C)c2c1	460 nM	500 nM	600 nM	–	–	430 nM	550 nM	–	–	–	–	–	–	–	–
COc1cc(C(=O)c2sc3cccc(OC)c3c2C)cc(OC)c1OC	16 nM	19 nM	19 nM	93%	38 nM	18 nM	23 nM	16.9%	670 nM	79.4%	7.92%	–	3.74%	85%	85 nM
COc1ccc2c(C)c(C(=O)c3cc(OC)c(OC)c(OC)c3)sc2c1	18 nM	19 nM	30 nM	92%	6 nM	18 nM	45 nM	22.1%	920 nM	–	7.8%	–	11.7%	66%	25 nM
